Results on five molecules are retold here after paper PMC4981430 (Neuropharmacology, 2016).

By EC50 is commonly meant the concentration needed to bring the measured effect to its halfway point. One may read the Emax as the greatest response seen or fitted, relative to the assay's reference. One may read the IC50 as the concentration at which inhibition is half-maximal.

The target in series [1] is T1, α2β3γ2 GABAARs (Rattus norvegicus, UniProt P18508+P23576). Put plainly: Whole-cell patch-clamp, potentiation of GABA. The format is cell-based. The settings on record: for Emax: HEK293, read-out: Electrophysiology Emax (potentiation). (In general: The patch-clamp technique gives a direct electrical read-out from membranes.)
T1 sequence (P23576 29-451): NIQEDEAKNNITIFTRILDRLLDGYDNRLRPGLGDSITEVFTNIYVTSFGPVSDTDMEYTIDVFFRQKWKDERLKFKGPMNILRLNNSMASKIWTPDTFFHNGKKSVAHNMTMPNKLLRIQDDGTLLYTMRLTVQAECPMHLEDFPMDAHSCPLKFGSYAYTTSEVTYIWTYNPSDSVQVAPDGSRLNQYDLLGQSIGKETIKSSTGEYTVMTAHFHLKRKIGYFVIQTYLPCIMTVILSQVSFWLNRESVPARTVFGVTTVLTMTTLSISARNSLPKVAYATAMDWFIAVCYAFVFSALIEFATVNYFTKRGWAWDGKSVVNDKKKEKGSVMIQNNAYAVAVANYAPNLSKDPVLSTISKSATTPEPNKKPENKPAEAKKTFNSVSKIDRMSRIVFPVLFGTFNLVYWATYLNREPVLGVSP
T1 sequence (P63079 26-473 partner): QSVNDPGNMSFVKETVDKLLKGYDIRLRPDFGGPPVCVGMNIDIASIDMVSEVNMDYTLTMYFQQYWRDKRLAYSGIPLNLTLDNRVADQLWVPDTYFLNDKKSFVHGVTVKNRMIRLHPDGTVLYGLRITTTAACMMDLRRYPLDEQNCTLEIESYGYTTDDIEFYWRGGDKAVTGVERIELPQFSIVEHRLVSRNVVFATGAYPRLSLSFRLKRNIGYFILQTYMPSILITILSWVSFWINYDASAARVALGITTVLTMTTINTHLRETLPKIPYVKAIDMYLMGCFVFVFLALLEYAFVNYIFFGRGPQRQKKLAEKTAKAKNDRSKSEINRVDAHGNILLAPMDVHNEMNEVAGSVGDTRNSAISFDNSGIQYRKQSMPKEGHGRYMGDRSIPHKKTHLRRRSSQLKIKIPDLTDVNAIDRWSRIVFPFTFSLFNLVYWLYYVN
T1 sequence (P18508 39-466): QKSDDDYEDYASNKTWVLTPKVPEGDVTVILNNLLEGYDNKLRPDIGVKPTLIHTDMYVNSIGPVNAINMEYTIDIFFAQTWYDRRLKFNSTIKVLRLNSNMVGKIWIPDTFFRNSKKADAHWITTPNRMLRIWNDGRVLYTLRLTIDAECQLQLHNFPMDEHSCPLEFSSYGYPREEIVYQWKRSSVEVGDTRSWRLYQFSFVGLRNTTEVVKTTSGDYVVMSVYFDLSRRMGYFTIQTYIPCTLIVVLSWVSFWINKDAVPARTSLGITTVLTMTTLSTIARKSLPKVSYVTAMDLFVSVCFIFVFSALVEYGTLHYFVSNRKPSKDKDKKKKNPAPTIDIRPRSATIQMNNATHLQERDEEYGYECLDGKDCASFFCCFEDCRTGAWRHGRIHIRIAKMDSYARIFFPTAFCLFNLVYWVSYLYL
Series [2] deals with T2, α1β2γ2 GABAARs (Rattus norvegicus, UniProt P18508+P62813). The series is described as follows: [3H]flunitrazepam binding to membranes of transfected HEK293 cells, α1β2γ2.
T2 sequence (P62813 28-455): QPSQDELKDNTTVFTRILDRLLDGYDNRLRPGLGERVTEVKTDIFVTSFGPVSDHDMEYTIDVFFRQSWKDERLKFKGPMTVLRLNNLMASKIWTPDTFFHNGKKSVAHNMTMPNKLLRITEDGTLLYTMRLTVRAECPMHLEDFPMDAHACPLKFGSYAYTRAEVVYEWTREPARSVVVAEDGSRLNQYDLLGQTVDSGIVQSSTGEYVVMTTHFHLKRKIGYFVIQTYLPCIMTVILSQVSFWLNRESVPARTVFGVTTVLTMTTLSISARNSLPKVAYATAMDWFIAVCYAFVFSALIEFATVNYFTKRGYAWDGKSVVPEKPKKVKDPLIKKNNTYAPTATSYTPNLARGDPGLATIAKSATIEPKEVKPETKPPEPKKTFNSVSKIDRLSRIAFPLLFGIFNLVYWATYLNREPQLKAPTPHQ
T2 sequence (P63138 25-474 partner limits assumed): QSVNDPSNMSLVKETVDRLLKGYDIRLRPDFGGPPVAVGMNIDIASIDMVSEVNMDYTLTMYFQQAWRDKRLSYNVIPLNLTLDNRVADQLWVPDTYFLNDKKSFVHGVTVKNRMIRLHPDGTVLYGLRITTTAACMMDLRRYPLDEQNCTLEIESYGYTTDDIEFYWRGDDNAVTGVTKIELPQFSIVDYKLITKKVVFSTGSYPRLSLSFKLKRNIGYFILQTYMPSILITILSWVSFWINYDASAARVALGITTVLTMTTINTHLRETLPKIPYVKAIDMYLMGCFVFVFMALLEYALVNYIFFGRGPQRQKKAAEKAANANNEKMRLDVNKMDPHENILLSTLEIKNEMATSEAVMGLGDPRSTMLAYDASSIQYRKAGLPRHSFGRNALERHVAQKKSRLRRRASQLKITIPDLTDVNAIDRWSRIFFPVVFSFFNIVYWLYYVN
T2 sequence (P18508 39-466): as the sequence (P18508 39-466) above
In another series the target is α5β2γ2 GABAARs (Rattus norvegicus, UniProt P18508+P19969). The series is described as follows: Whole-cell patch-clamp, potentiation of GABA. It counts as cell-based. The settings on record: for Emax: HEK293, read-out: Electrophysiology Emax (potentiation).
Sequence of α5β2γ2 GABAARs (P19969 32-464 limits assumed): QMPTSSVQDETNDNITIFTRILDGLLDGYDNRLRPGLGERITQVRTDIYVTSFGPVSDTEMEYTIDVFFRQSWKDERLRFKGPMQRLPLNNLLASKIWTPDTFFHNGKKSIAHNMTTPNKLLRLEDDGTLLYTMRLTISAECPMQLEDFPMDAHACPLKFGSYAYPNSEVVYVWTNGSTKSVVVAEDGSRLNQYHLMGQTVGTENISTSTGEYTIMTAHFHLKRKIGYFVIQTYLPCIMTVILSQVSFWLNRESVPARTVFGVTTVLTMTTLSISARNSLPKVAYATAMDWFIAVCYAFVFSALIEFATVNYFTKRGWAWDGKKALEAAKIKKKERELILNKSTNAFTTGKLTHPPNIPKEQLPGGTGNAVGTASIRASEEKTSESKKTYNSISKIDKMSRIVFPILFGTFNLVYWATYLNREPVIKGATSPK
Sequence of α5β2γ2 GABAARs (P63138 25-474 partner limits assumed): as the sequence (P63138 25-474 partner limits assumed) above
Sequence of α5β2γ2 GABAARs (P18508 39-466): as the sequence (P18508 39-466) above
Series [3] has as its target T1, α2β3γ2 GABAARs. Put plainly: [3H]flunitrazepam binding to membranes of transfected HEK293 cells, α2β3γ2.
In series [4] the test system is α1β2γ2, α2β3γ2, α3β3γ2 and α5β2γ2 GABAARs. The series is described as follows: Whole-cell patch-clamp in HEK293 cells, statements across the GABAAR subtypes. The settings on record: up to 3 μM for DZP, and 20 μM for CBZ and NDMC. It counts as cell-based, rat.
The test system of the next series is human GABAARs. The settings on record: human GABAARs in Xenopus laevis oocytes; ref Hammer et al., 2015; cited from earlier work.
For a further series, the target named is α3β3γ2 GABAARs (Rattus norvegicus, UniProt P18508+P20236). The series is described as follows: Whole-cell patch-clamp, potentiation of GABA. It counts as cell-based.
Sequence of α3β3γ2 GABAARs (P20236 29-493): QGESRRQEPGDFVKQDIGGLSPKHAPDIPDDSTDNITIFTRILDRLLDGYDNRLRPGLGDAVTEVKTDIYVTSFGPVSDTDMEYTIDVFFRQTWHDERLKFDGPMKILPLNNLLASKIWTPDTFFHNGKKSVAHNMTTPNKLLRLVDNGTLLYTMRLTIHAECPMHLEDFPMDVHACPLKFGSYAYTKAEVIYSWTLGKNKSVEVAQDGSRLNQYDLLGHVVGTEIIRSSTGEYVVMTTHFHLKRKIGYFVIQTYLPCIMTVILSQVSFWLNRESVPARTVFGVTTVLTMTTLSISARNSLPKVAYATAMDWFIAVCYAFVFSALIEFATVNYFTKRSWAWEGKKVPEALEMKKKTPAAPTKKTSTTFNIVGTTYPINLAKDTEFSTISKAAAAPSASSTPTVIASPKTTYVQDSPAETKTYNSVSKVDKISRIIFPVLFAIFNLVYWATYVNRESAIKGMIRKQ
Sequence of α3β3γ2 GABAARs (P63079 26-473 partner): as the sequence (P63079 26-473 partner) above
Sequence of α3β3γ2 GABAARs (P18508 39-466): as the sequence (P18508 39-466) above
Series [5] has as its target T2, α1β2γ2 GABAARs. Put plainly: Whole-cell patch-clamp, potentiation of GABA. The following applies: for Emax: HEK293, read-out: Electrophysiology Emax (potentiation). The format is cell-based.
In series [6] the test system is CCI model of neuropathic pain, mechanical hyperalgesia. The series is described as follows: Mechanical hyperalgesia. The following applies: GABAAR α1(H→R) point-mutated mice, von-Frey filament stimulation, p.o. The format is in vivo, mouse. In short, it runs like this:
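Left sciatic nerve constricted proximal to the trifurcation with three loose 5-0 silk ligatures. Mice 7–10 weeks old, both sexes, wild-type or α1(H→R) point-mutated, tested blinded 7–14 days later. Dosing p.o. as a suspension in 0.9% saline/1% Tween80. Paw withdrawal threshold measured with electronic von Frey filament #7, 3–4 readings per time point. Expressed as %MPE using pre-CCI and pre-drug thresholds.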

In series [7] the test system is locomotor activity of mice. The series is described as follows: Locomotor activity in the open field test. It counts as in vivo, mouse.
For series [8], the system named is recombinant α2β3γ2 GABAARs. The following applies: cited from earlier work; for Potentiation of recombinant α2β3γ2 GABAARs, relative to chlordiazepoxide: % of that of chlordiazepoxide, ref Atack et al.

Molecules are shown by their SMILES. Where two headings read alike, the source gives them in different places.

Take `CN1C(=O)CC(=O)N(c2ccccc2)c2cc(Cl)ccc21` [CBZ, clobazam]: the EC50 was found to be 390 ± 190 nM at α2β3γ2 GABAARs [1], 500 ± 120 nM on α5β2γ2 GABAARs, 1100 ± 320 nM on α3β3γ2 GABAARs and 610 ± 200 nM at α1β2γ2 GABAARs [5]. Moreover, the Emax on α2β3γ2 GABAARs [1] came to 134 ± 16%; at α5β2γ2 GABAARs, 157 ± 11%; at α1β2γ2 GABAARs [5], 171 ± 17%. For the same molecule, the α2/α1 selectivity at α2β3γ2 GABAARs [1] (determined as Emax(α2)/Emax(α1)) is given as 0.78 ± 0.12. Moreover, the IC50 at α1β2γ2 GABAARs [2] is 430 ± 130 nM; on α2β3γ2 GABAARs [3], 390 ± 80 nM. Also, the “Direct activation of GABAAR currents” value in [4] is listed as “did not directly activate GABAAR currents”. Besides, the α2/α1 selectivity ratio in the series on human GABAARs is given as 1.02 ± 0.05.

In the case of `CN1C(=O)CN=C(c2ccccc2)c2cc(Cl)ccc21` [DZP, diazepam], the results for the Emax at α2β3γ2 GABAARs [1], at α5β2γ2 GABAARs and at α1β2γ2 GABAARs [5] were 123 ± 11%, 100 ± 6.4% and 141 ± 17%, respectively. In series [6], this molecule displayed an ED50 antihyperalgesia of 3.4 ± 1.3 mg/kg. Besides, the “Direct activation of GABAAR currents” value in series [4] was “did not directly activate GABAAR currents”. The “Dose at which reduction in locomotor activity reached statistical significance” value in series [7] (129X1/SvJ mice, p.o., 72-120 min) was no less than 10 mg/kg; in series [7] (C57BL/6J mice, p.o., 72-120 min), 1 mg/kg. The “Effect on locomotor activity” value in series [7] (C57BL/6J mice, 3, 10 and 30 mg kg−1 p.o., 72-120 min) was “dose-dependent reduction in locomotor activity”. In series [7] (HRRR triple point-mutated mice (only α1GABAARs BDZ-sensitive), 3–10 mg kg−1 p.o.), the “Effect on locomotor activity in HRRR mice” value was “completely suppressed”. For the same molecule, the “Effect on locomotor activity in RHRR mice” value in series [7] (RHRR triple point-mutated mice (only α2GABAARs BDZ-sensitive), p.o.) was “increased locomotion”. Moreover, the “Dose reducing locomotor activity in RRRR mice” value in [7] (quadruple point-mutated RRRR mice, p.o.) is no less than 30 mg/kg. Besides, the ED50 sedation in series [7] (triple (H→R) point-mutated mice, only α1GABAARs BDZ-sensitive, p.o.) turned out to be 0.59 ± 0.08 mg/kg. In addition, the “Electrophysiology Emax (potentiation)” value at α3β3γ2 GABAARs (α3β3γ2, GABA at EC10, mean ± SD) is on record as 227 ± 15%.

`Cn1ncnc1COc1nn2c(-c3cc(F)ccc3F)nnc2cc1C(C)(C)C` [L-838,417]: the “Potentiation of recombinant α2β3γ2 GABAARs” value in series [8] (ref McKernan et al., 2000) is on record as “about 40%”.

On to `CCn1ncnc1COc1nn2c(-c3ccccc3F)nnc2cc1C(C)(C)C` [TPA023, 7-(1,1-Dimethylethyl)-6-(2-ethyl-2H-1,2,4-triazol-3-ylmethoxy)-3-(2-fluor ophenyl)-1,2,4-triazolo[4,3-b]pyridazine], for which, in series [8] (2006), the “Potentiation of recombinant α2β3γ2 GABAARs, relative to chlordiazepoxide” value is listed as 11%.

For the molecule `CC(C)(O)c1cnn2c(-c3ccc(F)c(-c4c(F)cccc4C#N)c3)cnc2n1` [TPA023B], the “Potentiation of recombinant α2β3γ2 GABAARs, relative to chlordiazepoxide” value in series [8] (2011) is given as 38%.
